Experimental data from ChEMBL document CHEMBL1208769, “Anti-T. cruzi activities and QSAR studies of 3-arylquinoxaline-2-carbonitrile di-N-oxides” (Bioorg Med Chem Lett, 2010).

Experiments:
Trypanosoma cruzi [1] = assay: Antitrypanosomal activity against Trypanosoma cruzi Tulahuen 2 epimastigotes assessed as inhibition of parasite growth at 25 uM relative to control; type: functional; conditions: read-out: GI
In short: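 Epimastigotes of T. cruzi Tulahuen 2 strain exposed to compound at 25 µM. Growth inhibition is given as percentage relative to untreated parasites. Values are means of three separate experiments, SD under 10%.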

[2] = Octanol-water partition coefficient of the compound; type: physicochemical
Trypanosoma cruzi [3] = assay: Antitrypanosomal activity against Trypanosoma cruzi Tulahuen 2 epimastigotes; type: functional, organism-based

Structure (SMILES)	logP [2]	IC50 (Trypanosoma cruzi [3]) [µM]	inhibition of growth at 25 µM (Trypanosoma cruzi [1]) [%]
Cc1ccc2c(c1)[n+]([O-])c(C#N)c(-c1ccc(F)cc1)[n+]2[O-]	2.48	17.4	83.8
N#Cc1c(-c2ccccc2)[n+]([O-])c2cc(Cl)c(Cl)cc2[n+]1[O-]	2.87	15.3	90
COc1ccc(-c2c(C#N)[n+]([O-])c3ccccc3[n+]2[O-])cc1	1.58	19.3	110
N#Cc1c(NC(=O)c2cccs2)[n+]([O-])c2cc(F)c(F)cc2[n+]1[O-]	1.62	10.8	92.4
N#Cc1c(-c2ccco2)[n+]([O-])c2ccccc2[n+]1[O-]	0.582	25	46.3
COc1ccc(-c2c(C#N)[n+]([O-])c3cc(C)ccc3[n+]2[O-])cc1	1.82	18.9	94.6
N#Cc1c(-c2ccccc2)[n+]([O-])c2ccccc2[n+]1[O-]	1.84	66.6	36.9
N#Cc1c(-c2ccc(Cl)cc2)[n+]([O-])c2ccccc2[n+]1[O-]	2.35	18.1	97.1
Cc1ccc(-c2c(C#N)[n+]([O-])c3cc(Cl)ccc3[n+]2[O-])cc1	2.6	17.4	104
COc1ccc(-c2c(C#N)[n+]([O-])c3cc(C)c(C)cc3[n+]2[O-])cc1	2.06	18.3	100
COc1ccc2c(c1)[n+]([O-])c(C#N)c(-c1ccccc1)[n+]2[O-]	1.58	19.3	111
COc1ccc(-c2c(C#N)[n+]([O-])c3cc(Cl)c(Cl)cc3[n+]2[O-])cc1	2.33	29	42.7
N#Cc1c(-c2ccco2)[n+]([O-])c2ccc(Cl)cc2[n+]1[O-]	1.11	18.9	64.5
N#Cc1c(-c2ccccc2)[n+]([O-])c2ccc(C(F)(F)F)cc2[n+]1[O-]	2.72	15.1	100
Cc1ccc(-c2c(C#N)[n+]([O-])c3cc(C)c(C)cc3[n+]2[O-])cc1	2.57	21.2	98.2
N#Cc1c(-c2ccc(Cl)cc2)[n+]([O-])c2ccc(Cl)cc2[n+]1[O-]	2.87	15.3	97.5

Structure (SMILES)	logP [2]	IC50 (Trypanosoma cruzi [3]) [µM]	inhibition of growth at 25 µM (Trypanosoma cruzi [1]) [%]
Cc1cc2c(cc1C)[n+]([O-])c(-c1cccs1)c(C#N)[n+]2[O-]	1.87	16.7	84.8
Cc1ccc2c(c1)[n+]([O-])c(C#N)c(-c1ccccc1)[n+]2[O-]	2.09	23.7	88.1
Cc1ccc2c(c1)[n+]([O-])c(C#N)c(-c1ccco1)[n+]2[O-]	0.845	18.1	68.5
Cc1cc2c(cc1C)[n+]([O-])c(-c1ccco1)c(C#N)[n+]2[O-]	1.1	20.1	64.7
Cc1ccc(-c2c(C#N)[n+]([O-])c3ccccc3[n+]2[O-])cc1	2.09	23.7	104
N#Cc1c(-c2ccccc2)[n+]([O-])c2ccc(Cl)cc2[n+]1[O-]	2.35	18.1	97.8
Cc1ccc(-c2c(C#N)[n+]([O-])c3cc(F)ccc3[n+]2[O-])cc1	2.48	17.4	87.3
N#Cc1c(-c2ccc(F)cc2)[n+]([O-])c2ccccc2[n+]1[O-]	2.23	15.2	82.8
Cc1cc2c(cc1C)[n+]([O-])c(-c1ccc(Cl)cc1)c(C#N)[n+]2[O-]	2.83	16.4	98.7
COc1ccc2c(c1)[n+]([O-])c(C#N)c(-c1ccc(C)cc1)[n+]2[O-]	1.82	18.9	112
N#Cc1c(-c2ccccc2)[n+]([O-])c2ccc(F)cc2[n+]1[O-]	2.23	15.4	89.4
N#Cc1c(-c2ccc(F)cc2)[n+]([O-])c2cc(F)c(F)cc2[n+]1[O-]	2.74	36.6	29.4
Cc1cc2c(cc1C)[n+]([O-])c(-c1ccc(F)cc1)c(C#N)[n+]2[O-]	2.72	16.4	92.5
N#Cc1c(-c2ccccc2)[n+]([O-])c2cc(F)c(F)cc2[n+]1[O-]	2.62	15.3	81.1
Cc1ccc2c(c1)[n+]([O-])c(C#N)c(-c1ccc(Cl)cc1)[n+]2[O-]	2.6	17.4	88.4
CC1CS(=O)(=O)CCN1/N=C/c1ccc([N+](=O)[O-])o1 (stereo not given) [NIFURTIMOX]	-0.746	–	100

Second part, led by results:

logP [2]	IC50 (Trypanosoma cruzi [3]) [µM]	Structure (SMILES)	inhibition of growth at 25 µM (Trypanosoma cruzi [1]) [%]
1.89	7.1	N#Cc1c(-c2cccs2)[n+]([O-])c2ccc(Cl)cc2[n+]1[O-]	100
2.87	14.6	Cc1ccc(-c2c(C#N)[n+]([O-])c3cc(F)c(F)cc3[n+]2[O-])cc1	86.2
2.62	14.4	N#Cc1c(-c2ccc(F)cc2)[n+]([O-])c2ccc(F)cc2[n+]1[O-]	63.8
2.41	10.6	Cc1cc2c(cc1C)[n+]([O-])c(-c1ccc(OC(F)(F)F)cc1)c(C#N)[n+]2[O-]	79.8
2.09	14.3	COc1ccc(-c2c(C#N)[n+]([O-])c3cc(Cl)ccc3[n+]2[O-])cc1	110
2.33	13.1	N#Cc1c(-c2ccc(OC(F)(F)F)cc2)[n+]([O-])c2ccc(F)cc2[n+]1[O-]	80.2
1.75	13	N#Cc1c(-c2cccs2)[n+]([O-])c2ccc(F)cc2[n+]1[O-]	100
1.91	6.5	COc1ccccc1N1CCN(c2c(C#N)[n+]([O-])c3cc(Cl)ccc3[n+]2[O-])CC1	100
2.87	11.3	N#Cc1c(-c2ccc(Cl)cc2)[n+]([O-])c2cc(F)c(F)cc2[n+]1[O-]	80.9
0.983	14.9	N#Cc1c(-c2ccco2)[n+]([O-])c2ccc(F)cc2[n+]1[O-]	83.4
2.15	10.4	N#Cc1c(-c2cccs2)[n+]([O-])c2cc(F)c(F)cc2[n+]1[O-]	82.9
2.09	12.1	COc1ccc(-c2c(C#N)[n+]([O-])c3cc(F)c(F)cc3[n+]2[O-])cc1	91.6
2.95	12.3	Cc1ccc(-c2c(C#N)[n+]([O-])c3cc(C(F)(F)F)ccc3[n+]2[O-])cc1	114
2.99	6.7	N#Cc1c(N2CCN(c3cccc(C(F)(F)F)c3)CC2)[n+]([O-])c2ccc(Cl)cc2[n+]1[O-]	94
1.64	13.1	N#Cc1c(-c2ccco2)[n+]([O-])c2cc(Cl)c(Cl)cc2[n+]1[O-]	67
3.1	14.6	Cc1ccc(-c2c(C#N)[n+]([O-])c3cc(Cl)c(Cl)cc3[n+]2[O-])cc1	95.6
2.09	14.3	COc1ccc2c(c1)[n+]([O-])c(C#N)c(-c1ccc(Cl)cc1)[n+]2[O-]	111
3.1	14.9	N#Cc1c(-c2ccc(F)cc2)[n+]([O-])c2ccc(C(F)(F)F)cc2[n+]1[O-]	100
1.11	14.3	COc1ccc2c(c1)[n+]([O-])c(C#N)c(-c1cccs1)[n+]2[O-]	109
1.35	12.7	N#Cc1c(-c2cccs2)[n+]([O-])c2ccccc2[n+]1[O-]	100
1.69	8.2	COc1ccc2c(c1)[n+]([O-])c(C#N)c(-c1ccc(OC(F)(F)F)cc1)[n+]2[O-]	100
2.41	10.4	N#Cc1c(-c2cccs2)[n+]([O-])c2cc(Cl)c(Cl)cc2[n+]1[O-]	78.5
2.45	9.9	N#Cc1c(-c2ccc(OC(F)(F)F)cc2)[n+]([O-])c2cc(F)c(F)cc2[n+]1[O-]	74.4
2.98	11.3	N#Cc1c(-c2ccc(F)cc2)[n+]([O-])c2cc(Cl)c(Cl)cc2[n+]1[O-]	85.3
2.18	10.7	Cc1ccc2c(c1)[n+]([O-])c(C#N)c(-c1ccc(OC(F)(F)F)cc1)[n+]2[O-]	75.1
2.45	10.7	COc1ccc(-c2c(C#N)[n+]([O-])c3cc(C(F)(F)F)ccc3[n+]2[O-])cc1	114
1.94	14.5	N#Cc1c(-c2ccc(OC(F)(F)F)cc2)[n+]([O-])c2ccccc2[n+]1[O-]	100
1.97	14.6	COc1ccc2c(c1)[n+]([O-])c(C#N)c(-c1ccc(F)cc1)[n+]2[O-]	84.2
2.45	8.3	N#Cc1c(-c2ccc(OC(F)(F)F)cc2)[n+]([O-])c2ccc(Cl)cc2[n+]1[O-]	89.1
1.62	14.8	Cc1ccc2c(c1)[n+]([O-])c(C#N)c(-c1cccs1)[n+]2[O-]	74.3
